Laboratory results as given in publication PMC9978883 (Molecular Cancer Therapeutics, 2023).

Tests used:
[1] = tested on: DU145; assay: Cell proliferation; assay type: cell-based; details: Homo sapiens, DU-145, 72 h, read-out: Growth inhibitory IC50, DU145
[2] = tested on: WPMY; assay: Cell proliferation; assay type: cell-based; details: Homo sapiens, 72 h, read-out: Growth inhibitory IC50, WPMY
[3] = tested on: LNCaP; assay: Cell proliferation; assay type: cell-based; details: Homo sapiens, 72 h, read-out: Growth inhibitory IC50, LNCaP
[4] = tested on: VCaP; assay: Cell proliferation; assay type: cell-based, human; details: for IC50: Homo sapiens, VCaP, 72 h, read-out: Growth inhibitory IC50, VCaP
[5] = tested on: PC3; assay: Cell proliferation; assay type: cell-based; details: Homo sapiens, PC-3, 72 h, read-out: Growth inhibitory IC50, PC3
[6] = tested on: AIF; assay: AIF Western blot in VCaP cells; assay type: cell-based, human
[7] = tested on: VCaP cells; assay: Cell necrosis and apoptosis, PI/Hoechst 33342 flow cytometry; assay type: cell-based, human
[8] = tested on: cleaved PARP1; assay: Western blotting for cleaved PARP1 in VCaP cells; assay type: cell-based, human
[9] = tested on: γ-H2A.X; assay: γ-H2A.X Western blotting in VCaP cells; assay type: cell-based, human
[10] = molecular target: STAT3 (Homo sapiens, UniProt P40763); assay: Surface plasmon resonance, STAT3; assay type: binding
Chain of STAT3 (P40763 whole entry): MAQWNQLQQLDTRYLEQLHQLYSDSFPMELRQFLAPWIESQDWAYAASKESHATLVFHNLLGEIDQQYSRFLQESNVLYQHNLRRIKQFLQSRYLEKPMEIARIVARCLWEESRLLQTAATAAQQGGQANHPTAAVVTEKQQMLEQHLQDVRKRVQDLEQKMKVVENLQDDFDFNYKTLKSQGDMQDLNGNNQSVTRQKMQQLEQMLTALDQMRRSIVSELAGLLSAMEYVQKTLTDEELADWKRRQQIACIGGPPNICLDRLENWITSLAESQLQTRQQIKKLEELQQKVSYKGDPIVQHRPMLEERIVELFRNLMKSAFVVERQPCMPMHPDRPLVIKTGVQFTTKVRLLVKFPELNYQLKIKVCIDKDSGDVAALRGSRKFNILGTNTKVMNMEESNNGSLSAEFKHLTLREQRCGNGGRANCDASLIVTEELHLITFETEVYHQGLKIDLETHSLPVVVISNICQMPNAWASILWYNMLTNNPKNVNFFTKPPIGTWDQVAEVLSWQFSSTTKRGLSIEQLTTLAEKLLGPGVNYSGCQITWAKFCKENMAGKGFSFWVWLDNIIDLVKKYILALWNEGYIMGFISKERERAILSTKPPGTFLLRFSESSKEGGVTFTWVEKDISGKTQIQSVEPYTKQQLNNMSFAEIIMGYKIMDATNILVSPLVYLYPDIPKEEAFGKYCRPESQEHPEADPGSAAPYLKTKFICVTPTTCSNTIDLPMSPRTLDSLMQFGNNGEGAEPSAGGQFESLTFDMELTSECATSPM

[11] = molecular target: T1, ALDH1 (Homo sapiens, UniProt P00352); assay: Surface plasmon resonance, ALDH1; assay type: binding
T1 sequence (P00352 1-501): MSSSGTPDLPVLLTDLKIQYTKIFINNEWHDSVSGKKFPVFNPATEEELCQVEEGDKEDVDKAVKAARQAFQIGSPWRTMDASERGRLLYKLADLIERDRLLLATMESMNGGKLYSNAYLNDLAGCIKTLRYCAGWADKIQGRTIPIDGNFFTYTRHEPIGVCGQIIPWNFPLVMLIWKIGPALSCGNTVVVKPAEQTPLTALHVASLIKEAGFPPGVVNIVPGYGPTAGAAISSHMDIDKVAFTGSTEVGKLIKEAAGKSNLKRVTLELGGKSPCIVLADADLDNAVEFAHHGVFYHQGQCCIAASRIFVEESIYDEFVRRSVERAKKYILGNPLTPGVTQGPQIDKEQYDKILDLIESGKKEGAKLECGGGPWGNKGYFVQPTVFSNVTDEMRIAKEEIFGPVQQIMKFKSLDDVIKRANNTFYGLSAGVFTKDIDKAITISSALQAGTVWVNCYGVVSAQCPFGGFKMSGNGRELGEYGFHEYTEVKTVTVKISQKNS

[12] = tested on: DU145-ERG
[13] = tested on: DU145 vector; assay: Cell proliferation on DU145 vector control cells; assay type: cell-based; details: Homo sapiens, DU-145, read-out: IC50, DU145 vector
[14] = molecular target: T2, interaction between ERG and PARP1 (Homo sapiens, UniProt P11308); assay type: cell-based; details: 0.5 or 1 μmol/L, 2 hours, DU145-ERG
T2 sequence (P11308 1-479): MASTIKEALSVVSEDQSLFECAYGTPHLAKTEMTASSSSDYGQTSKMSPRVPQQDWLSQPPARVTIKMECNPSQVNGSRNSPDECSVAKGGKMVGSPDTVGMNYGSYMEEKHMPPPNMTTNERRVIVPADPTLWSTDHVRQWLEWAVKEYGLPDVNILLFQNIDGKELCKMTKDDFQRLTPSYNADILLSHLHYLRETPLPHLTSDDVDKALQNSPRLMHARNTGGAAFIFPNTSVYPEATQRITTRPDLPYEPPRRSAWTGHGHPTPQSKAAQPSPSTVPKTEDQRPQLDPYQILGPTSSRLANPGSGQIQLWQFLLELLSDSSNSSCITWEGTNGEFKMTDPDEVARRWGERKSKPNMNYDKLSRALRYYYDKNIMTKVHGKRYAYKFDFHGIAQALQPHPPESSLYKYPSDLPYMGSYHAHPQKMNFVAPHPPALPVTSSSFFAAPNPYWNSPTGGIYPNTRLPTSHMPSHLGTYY

[15] = tested on: AIF mRNA; assay: RT-qPCR for AIF mRNA on VCaP cells; assay type: cell-based, human; details: 2 or 5 μmol/L, 12 or 24 hours
[16] = tested on: VCaP cells; assay: Cell-cycle determination by flow cytometry; assay type: cell-based, human; details: 5, 10, or 20 μmol/L, 24 hours
[17] = molecular target: T3, ERG (Homo sapiens, UniProt P11308); assay: Surface plasmon resonance, ERG; assay type: binding; details: SPR
T3 sequence (P11308 1-479): T2 sequence (P11308 1-479)

[18] = tested on: VCaP xenograft tumors; assay: VCaP xenograft in male SCID mice; assay type: in vivo
Procedure, shortened: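 Male SCID mice were implanted subcutaneously on the left abdomen with 4 × 10^6 VCaP cells. At about 100 mm3, mice were randomised, six per group. Dosing was 75 mg/kg i.p. once daily or 37.5 mg/kg by gavage twice daily; controls got solvent i.p. Plasma ALT and AST were measured by kit every 7 days. Endpoint was tumour volume >2 cm3. Data are mean ± SD, Dunnett test versus control.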

[19] = NFZ-treated groups, every 7 days

| IC50 [1] | IC50 [3] | IC50 [4] | IC50 [5] | Structure (SMILES) | IC50 [2] | also measured |
| --- | --- | --- | --- | --- | --- | --- |
| 27.7 ± 1.11 µM | > 30 µM | 13.9 ± 1.12 µM | 3.87 ± 0.35 µM | CSCC1CN(/N=C/c2ccc([N+](=O)[O-])o2)C(=O)O1 (stereo not shown) [Nifuratel] | 26.6 ± 0.13 µM |  |
| > 30 µM | > 30 µM | > 30 µM | > 30 µM | CC1CS(=O)(=O)CCN1/N=C/c1ccc([N+](=O)[O-])o1 (stereo not shown) [Nifurtimox] | > 30 µM |  |
| 0.16 ± 0.05 µM | 0.23 ± 0.08 µM | 0.23 ± 0.05 µM | 0.29 ± 0.07 µM | CC(=O)c1cc2c(o1)C(=O)c1ccccc1C2=O [Napabucasin] | 0.25 ± 0.01 µM |  |
|  |  |  |  | O=C(c1cc(Cc2n[nH]c(=O)c3ccccc23)ccc1F)N1CCN(C(=O)C2CC2)CC1 [Olaparib, olaparib] |  | Effect of olaparib on NFZ-induced AIF release ([6]; 10 μmol/L olaparib with NFZ): reduced; Effect of olaparib on NFZ-induced necrotic cells (Q1 and Q2) ([7]; olaparib and NFZ combination group versus NFZ): reduced the number of necrotic cells; Effect of olaparib on NFZ-induced PARP1 cleavage ([8]; 10 μmol/L OLP with NFZ): not altered; Effect of olaparib on NFZ-induced γ-H2A.X ([9]; 10 μmol/L OLP with NFZ): counteracted this effect of NFZ; Effect of olaparib on NFZ-mediated growth inhibition ([4]; 5 μmol/L NFZ with 20 μmol/L olaparib): completely abrogated the inhibitory effects of NFZ; Effect of olaparib on NFZ-mediated growth inhibition ([4]; 5 μmol/L NFZ with 0.5, 1.0, or 20 μmol/L OLP): blocked NFZ-mediated growth inhibition |
| 22.6 ± 2.93 µM | 33 ± 3.11 µM | > 30 µM | 27 ± 2 µM | CCN(CC)C(=S)SSC(=S)N(CC)CC [Disulfiram] | 23.3 ± 0.49 µM |  |

| Structure (SMILES) | IC50 [1] | IC50 [3] | IC50 [4] | IC50 [5] | IC50 [2] | also measured |
| --- | --- | --- | --- | --- | --- | --- |
| O=C(N/N=C/c1ccc([N+](=O)[O-])o1)c1cc([N+](=O)[O-])cc([N+](=O)[O-])c1O [Nifursol] | > 30 µM | > 30 µM | > 30 µM | > 30 µM | > 30 µM |  |
| O=C(N/N=C/c1ccc([N+](=O)[O-])o1)c1ccc(O)cc1 [NFZ, Nifuroxazide] | 5.12 ± 0.63 µM | 13.4 ± 2.66 µM | 2.65 ± 0.08 µM | 3.62 ± 0.51 µM | 4.53 ± 0.12 µM | Kd [10]: 22.8 µM; Binding pattern with STAT3 ([10]; SPR): fast binding/fast dissociation; Kd [11]: 22.2 µM; Binding pattern with ALDH1 ([11]; SPR): fast binding/fast dissociation; Reduction of NFZ inhibition on DU145-ERG by addition of olaparib ([12]; 10 μmol/L OLP): at least 10 fold; Difference in IC50 between DU145-ERG and DU145 vector ([12]; p < 0.0001): at least sevenfold; IC50 [13]: 7.68 ± 0.211 µM; AIF protein ([6]; 2 or 5 μmol/L, within 30 minutes, VCaP): rapidly released AIF; Amount of PARP1 bound to ERG [14]: reduced the amount of PARP1 bound to ERG; Dead cells along the PI axis (Q1 and Q2) ([7]; 5, 10, or 20 μmol/L, VCaP): significantly higher than that in the DMSO group; PARP1 cleavage ([8]; 2 or 5 μmol/L, VCaP): increased PARP1 cleavage; γ-H2A.X expression ([9]; 2 or 5 μmol/L, different times, VCaP): increased; AIF mRNA expression [15]: increased the expression of AIF; Proportion of cells in the G1–G0 phase [16]: increased with the increasing NFZ concentrations; Binding pattern with ERG [17]: fast binding and fast dissociation; Plasma ALT [18, 19]: fluctuated within a normal range; Plasma AST [18, 19]: fluctuated within a normal range; Weight loss of mice ([18]; NFZ-treated versus vehicle): significantly less than that of mice treated with vehicle; Toxicity by observation ([18]; gavage or i.p.): did not show obvious toxicity |
